Calls of active or inactive are those of the source. The calls are words filed in the database; no cut-off is given here.
Experiments:
[1] = Inhibition of rat serum BuChE using butyrylthiocholine iodide as substrate incubated for 15 mins by Ellman's method
In short: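 Rat serum BuChE (25% serum) by Ellman method, butyrylthiocholine iodide 1 mmol/L, phosphate buffer pH 7.4, read at 405 nm. Compound concentrations varied, each in triplicate.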

[2] = molecular target: T1, Amine oxidase [flavin-containing] B (Homo sapiens, UniProt P27338); assay: Inhibition of recombinant human MAO-B expressed in baculovirus infected High 5 insect cells using kynuramine as substrate incubated for 30 mins by spectrofluorometric method; assay type: cell-based
T1 sequence (P27338 whole entry): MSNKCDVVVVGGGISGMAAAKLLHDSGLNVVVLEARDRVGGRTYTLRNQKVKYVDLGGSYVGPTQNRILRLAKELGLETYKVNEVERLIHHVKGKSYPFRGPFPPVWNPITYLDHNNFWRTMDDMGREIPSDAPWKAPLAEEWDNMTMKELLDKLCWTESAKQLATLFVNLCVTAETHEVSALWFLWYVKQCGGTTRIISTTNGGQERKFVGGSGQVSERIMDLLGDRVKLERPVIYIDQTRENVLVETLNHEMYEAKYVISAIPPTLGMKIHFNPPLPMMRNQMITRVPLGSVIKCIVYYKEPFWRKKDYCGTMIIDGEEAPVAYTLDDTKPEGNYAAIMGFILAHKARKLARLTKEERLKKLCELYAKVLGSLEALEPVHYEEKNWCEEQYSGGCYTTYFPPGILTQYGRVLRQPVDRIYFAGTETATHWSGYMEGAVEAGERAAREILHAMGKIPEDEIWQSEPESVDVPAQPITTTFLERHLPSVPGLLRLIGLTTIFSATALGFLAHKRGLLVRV

[3] = Inhibition of rat serum BuChE at 50 uM using butyrylthiocholine iodide as substrate incubated for 15 mins by Ellman's method relative to control; conditions: 0.25 h
In short: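 Ellman method with 25% rat serum as BuChE source, butyrylthiocholine iodide 1 mmol/L, phosphate buffer pH 7.4, absorbance at 405 nm. Compounds tested at 50 µM. […] Triplicate wells.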

[4] = molecular target: Amyloid-beta precursor protein (Homo sapiens) (UniProt P05067); assay: Inhibition of self-induced aggregation of amyloid beta (1-42) (unknown origin) at 25 uM after 24 hrs by thioflavin T fluorescence-based fluorimetric method relative to control
Chain of Amyloid-beta precursor protein (Homo sapiens) (P05067 whole entry): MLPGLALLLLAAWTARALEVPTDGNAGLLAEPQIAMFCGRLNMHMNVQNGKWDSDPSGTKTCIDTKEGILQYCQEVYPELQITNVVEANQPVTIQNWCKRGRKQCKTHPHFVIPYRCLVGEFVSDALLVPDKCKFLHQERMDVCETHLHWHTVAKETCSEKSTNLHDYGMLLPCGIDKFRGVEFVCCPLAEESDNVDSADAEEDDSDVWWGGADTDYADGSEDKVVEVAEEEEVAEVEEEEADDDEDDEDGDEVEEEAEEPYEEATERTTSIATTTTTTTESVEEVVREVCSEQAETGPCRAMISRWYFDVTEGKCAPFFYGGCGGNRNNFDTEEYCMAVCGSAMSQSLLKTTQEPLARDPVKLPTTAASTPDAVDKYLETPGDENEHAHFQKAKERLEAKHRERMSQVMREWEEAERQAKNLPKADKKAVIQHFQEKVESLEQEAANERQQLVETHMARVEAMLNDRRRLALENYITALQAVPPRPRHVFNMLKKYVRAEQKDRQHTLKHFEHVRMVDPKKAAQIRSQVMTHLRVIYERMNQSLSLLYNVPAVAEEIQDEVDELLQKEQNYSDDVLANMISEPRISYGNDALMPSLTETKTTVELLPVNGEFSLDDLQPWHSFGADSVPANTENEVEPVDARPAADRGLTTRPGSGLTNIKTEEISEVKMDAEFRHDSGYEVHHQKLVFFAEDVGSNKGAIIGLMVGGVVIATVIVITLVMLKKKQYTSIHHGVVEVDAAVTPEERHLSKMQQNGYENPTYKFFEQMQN
In short: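 Aβ1-42 was pretreated in HFIP, dried and stocked in DMSO. Aβ1-42 (25 µM final) was incubated with compound (25 µM final) in 50 mM phosphate buffer pH 7.4 at 37 °C for 24 h. 5 µM ThT in 50 mM glycine-NaOH pH 8.5 was then added. Fluorescence was read at ex 446/em 490 nm. Inhibition = (1−IFi/IFc)×100 after background subtraction, in triplicate.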

[5] = molecular target: T2, Amine oxidase [flavin-containing] A (Homo sapiens, UniProt P21397); assay: Inhibition of recombinant human MAO-A expressed in baculovirus infected High 5 insect cells at 10 uM using kynuramine as substrate incubated for 30 mins by spectrofluorometric method relative to control; conditions: 0.5 h
T2 sequence (P21397 whole entry): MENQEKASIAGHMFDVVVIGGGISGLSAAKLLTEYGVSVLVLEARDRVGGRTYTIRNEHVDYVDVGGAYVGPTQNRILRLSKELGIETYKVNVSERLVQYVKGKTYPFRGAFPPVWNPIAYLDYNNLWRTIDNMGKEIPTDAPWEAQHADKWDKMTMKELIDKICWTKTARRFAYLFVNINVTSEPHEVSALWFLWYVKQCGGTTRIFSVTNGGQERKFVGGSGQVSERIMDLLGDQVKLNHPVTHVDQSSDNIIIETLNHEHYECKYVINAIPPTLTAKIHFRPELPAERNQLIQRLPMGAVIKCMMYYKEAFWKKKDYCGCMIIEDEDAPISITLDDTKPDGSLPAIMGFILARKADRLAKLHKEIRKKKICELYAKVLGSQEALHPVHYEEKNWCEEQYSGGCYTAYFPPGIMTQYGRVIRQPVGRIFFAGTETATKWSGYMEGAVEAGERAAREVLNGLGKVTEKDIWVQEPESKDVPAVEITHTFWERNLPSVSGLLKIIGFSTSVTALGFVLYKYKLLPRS
In short: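 Recombinant human MAO-A or MAO-B (7.5 µg/mL) with kynuramine substrate in 100 mM potassium phosphate pH 7.4 (KCl-isotonic), <4% DMSO, 30 min at 37 °C. Stopped with 2 N NaOH. 4-Hydroxyquinoline was measured fluorometrically (ex 310/em 400 nm) against a calibration curve. Single-point inhibition at 10 µM. IC50 from six-concentration sigmoidal curves, triplicate. SI = IC50(MAO-A)/IC50(MAO-B).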

[6] = Inhibition of Cu2+-mediated aggregation of amyloid beta (1-42) (unknown origin) at 25 uM after 24 hrs by thioflavin T fluorescence-based fluorimetric method relative to control; assay type: functional
In short: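 HFIP-pretreated Aβ1-42 (25 µM) was incubated with Cu2+ (25 µM), with or without compound (25 µM final), in 20 mM HEPES/150 mM NaCl pH 6.6 at 37 °C for 24 h. 5 µM ThT in 50 mM glycine-NaOH pH 8.5 was then added. Fluorescence was read at ex 446/em 490 nm. Percent inhibition was taken versus no-inhibitor control after background subtraction, in triplicate.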

[7] = Antioxidant activity assessed as trolox equivalents of AAPH radical scavenging activity at 5 uM preincubated for 15 mins followed by AAPH addition measured every 60 sec for 90 mins by ORAC-FL assay; assay type: functional
In short: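 Peroxyl radicals generated by AAPH (12 mM final) at 37 °C in phosphate buffer pH 7.4 with fluorescein (150 nM final). Sample and fluorescein were preincubated 15 min before AAPH addition. Fluorescence (ex 485/em 535 nm) was read every 60 s for 90 min.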

Homo sapiens = organism: Homo sapiens; assay: Selectivity index, ratio of IC50 for recombinant human MAO-A expressed in baculovirus infected High 5 insect cells to IC50 for recombinant human MAO-B expressed in baculovirus infected High 5 insect cells
In short: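 Recombinant human MAO-A or MAO-B (7.5 µg/mL) with kynuramine substrate in 100 mM potassium phosphate pH 7.4 (KCl-isotonic), <4% DMSO, 30 min at 37 °C. Stopped with 2 N NaOH. Single-point inhibition at 10 µM. IC50 from six-concentration sigmoidal curves, triplicate. SI = IC50(MAO-A)/IC50(MAO-B).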

Acetylcholinesterase = Acetylcholinesterase (Electrophorus electricus, UniProt O42275); assay: Inhibition of electric eel AChE using acetylthiocholine iodide as substrate incubated for 15 mins by Ellman's method
Chain of Acetylcholinesterase (O42275 whole entry): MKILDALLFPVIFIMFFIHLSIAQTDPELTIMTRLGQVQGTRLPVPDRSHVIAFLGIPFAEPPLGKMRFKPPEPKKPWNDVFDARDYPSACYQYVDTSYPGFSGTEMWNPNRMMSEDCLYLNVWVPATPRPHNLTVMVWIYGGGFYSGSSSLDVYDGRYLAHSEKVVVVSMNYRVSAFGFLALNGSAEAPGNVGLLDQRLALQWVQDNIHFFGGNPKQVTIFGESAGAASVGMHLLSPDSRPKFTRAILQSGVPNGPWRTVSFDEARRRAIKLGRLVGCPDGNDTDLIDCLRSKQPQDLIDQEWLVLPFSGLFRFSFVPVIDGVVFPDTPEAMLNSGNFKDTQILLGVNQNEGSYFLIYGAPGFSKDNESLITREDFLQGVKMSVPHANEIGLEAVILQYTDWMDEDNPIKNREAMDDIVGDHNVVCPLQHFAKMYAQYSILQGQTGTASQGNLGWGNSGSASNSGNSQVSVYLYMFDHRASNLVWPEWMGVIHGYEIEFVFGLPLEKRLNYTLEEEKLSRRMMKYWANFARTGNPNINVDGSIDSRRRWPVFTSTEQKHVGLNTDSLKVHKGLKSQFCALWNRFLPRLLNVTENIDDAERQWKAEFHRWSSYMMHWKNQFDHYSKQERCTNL
In short: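 Ellman spectrophotometric assay: electric eel AChE 0.05 U/mL final, acetylthiocholine iodide 1 mmol/L, phosphate buffer pH 8.0, range of compound concentrations.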

[8] = molecular target: T2, Amine oxidase [flavin-containing] A; assay: Inhibition of recombinant human MAO-A expressed in baculovirus infected High 5 insect cells using kynuramine as substrate incubated for 30 mins by spectrofluorometric method
[9] = molecular target: T1, Amine oxidase [flavin-containing] B; assay: Potency index, ratio of rasagiline IC50 to compound IC50 for recombinant human MAO-B expressed in baculovirus infected High 5 insect cells
[10] = Metal chelating activity assessed as compound-Cu2+ complex formation by measuring shift in maximum absorption wavelength at 37.5 uM after 30 mins by UV-vis spectrophotometric method; assay type: physicochemical; conditions: 0.5 h
In short: (§1)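 Difference UV-vis spectra (200-600 nm) of compound and metal salt (CuCl2 or AlCl3), each 37.5 µM final, after 30 min at room temperature. Spectra of metal alone and compound alone were subtracted from the mixture spectrum.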

[11] = molecular target: T1, Amine oxidase [flavin-containing] B; assay: Potency index, ratio of iproniazid IC50 to compound IC50 for recombinant human MAO-B expressed in baculovirus infected High 5 insect cells
[12] = molecular target: Acetylcholinesterase (Electrophorus electricus) (UniProt O42275); assay: Mixed-type inhibition of electric eel AChE at 2.5 to 10 uM using varying levels of acetylthiocholine iodide as substrate preincubated for 15 mins followed by substrate addition by Lineweaver-Burk plot analysis
Chain of Acetylcholinesterase (Electrophorus electricus) (O42275 24-633 limits assumed): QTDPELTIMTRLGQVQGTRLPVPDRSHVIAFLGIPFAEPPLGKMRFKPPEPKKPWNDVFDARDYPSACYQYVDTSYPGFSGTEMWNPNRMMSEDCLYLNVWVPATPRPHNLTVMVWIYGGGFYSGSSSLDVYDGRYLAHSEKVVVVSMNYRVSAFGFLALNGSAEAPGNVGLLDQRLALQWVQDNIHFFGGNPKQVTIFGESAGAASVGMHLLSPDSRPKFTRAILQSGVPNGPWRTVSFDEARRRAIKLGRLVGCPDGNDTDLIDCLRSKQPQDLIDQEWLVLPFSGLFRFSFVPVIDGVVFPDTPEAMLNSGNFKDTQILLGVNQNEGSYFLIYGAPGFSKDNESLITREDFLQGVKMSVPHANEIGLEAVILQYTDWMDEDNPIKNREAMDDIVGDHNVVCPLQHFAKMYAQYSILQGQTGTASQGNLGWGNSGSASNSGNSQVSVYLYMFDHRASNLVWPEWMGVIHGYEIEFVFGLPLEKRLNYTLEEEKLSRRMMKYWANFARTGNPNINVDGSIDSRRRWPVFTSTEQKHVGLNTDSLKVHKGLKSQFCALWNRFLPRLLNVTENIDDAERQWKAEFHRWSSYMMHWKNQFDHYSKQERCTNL
In short: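 Kinetics with EeAChE in 0.1 M phosphate pH 8.0 with DTNB. Three inhibitor concentrations preincubated with enzyme 15 min at 37 °C, then acetylthiocholine added at 0.1–0.4 mM. Read at 412 nm. Weighted least-squares Lineweaver–Burk plots; slopes replotted against inhibitor concentration. No-inhibitor controls run in parallel.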

[13] = Metal chelating activity assessed as compound-Al3+ complex formation by measuring shift in maximum absorption wavelength at 37.5 uM after 30 mins by UV-vis spectrophotometric method; assay type: physicochemical; conditions: 0.5 h; in short: as §1
[14] = Metal chelating activity assessed as mole fraction of compound required to show 1:1 stoichiometry for Cu2+-compound complex at 37.5 uM after 30 mins by UV-vis spectrophotometric method; assay type: physicochemical; conditions: 0.5 h
In short: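 Molar ratio method: a methanol solution of compound (37.5 µM final) was titrated with CuCl2 (3.75-150 µM final). Absorbance at 474 nm was taken after subtracting CuCl2 and compound spectra and plotted against the compound mole fraction. The intersection of the linear segments gave the stoichiometry.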

[15] = Permeability of compound at 100 ug/ml after 18 hrs by PAMPA; assay type: ADME; conditions: read-out: permeability

CCN(C)C(=O)Oc1cccc([C@H](C)N(C)C)c1 [RIVASTIGMINE]
IC50 [1]: 2.86 µM

O=C(/C=C/c1ccc(N2CCOCC2)cc1)c1ccc(OC(=O)N2CCCC2)cc1O
IC50 [2]: 0.71 µM | inhibition (INH) [3]: < 10% | inhibition [4]: 44.4% | inhibition at 10 µM [5]: 15.2% | inhibition [6]: 48.9% | Activity [7]: 0.51 µMequiv/µM | Ratio IC50 (Homo sapiens): > 14.1 | IC50 (Acetylcholinesterase): 63.5 µM

CN(C)C(=O)Oc1ccc(C(=O)/C=C/c2ccc(N(C)C)cc2)c(O)c1
IC50 [2]: 2.48 µM | inhibition (INH) [3]: < 10% | IC50 [8]: 10.2 µM | inhibition [4]: 90.8% | inhibition [6]: 77.9% | Activity [7]: 2.62 µMequiv/µM | Ratio IC50 (Homo sapiens): 4.11 | IC50 (Acetylcholinesterase): 32.6 µM

CN(C)c1ccc(/C=C/C(=O)c2ccc(OC(=O)N3CCCC3)cc2O)cc1
IC50 [2]: 0.29 µM | Ratio IC50 [9]: 2 | Activity [10]: Active | Ratio IC50 [11]: > 26.7 | inhibition (INH) [3]: < 10% | inhibition [12]: Active | inhibition [4]: 89.5% | inhibition at 10 µM [5]: 12.8% | Activity [13]: Active | inhibition [6]: 79.7% | Activity [14]: 0.98 molar ratio | Activity [7]: 2.83 µMequiv/µM | Papp at 18 h, 100 ug/ml [15]: 70.3 nm/s | IC50 (Acetylcholinesterase): 4.91 µM

CN(C)c1ccc(/C=C/C(=O)c2ccc(O)cc2O)cc1
IC50 [2]: 0.31 µM | inhibition (INH) [3]: < 10% | IC50 [8]: 4.06 µM | inhibition [4]: 77.7% | inhibition [6]: 60.1% | Activity [7]: 2 µMequiv/µM | Ratio IC50 (Homo sapiens): 13.4 | IC50 (Acetylcholinesterase): 78.2 µM

CCN(C)C(=O)Oc1ccc(C(=O)/C=C/c2ccc(N(C)C)cc2)c(O)c1
IC50 [2]: 2.1 µM | inhibition (INH) [3]: < 10% | inhibition [4]: 98% | inhibition at 10 µM [5]: 25.9% | inhibition [6]: 88% | Activity [7]: 3.14 µMequiv/µM | Ratio IC50 (Homo sapiens): > 4.76 | IC50 (Acetylcholinesterase): 14.3 µM

Source: ChEMBL document CHEMBL3875206, “Design, synthesis and biological evaluation of 4'-aminochalcone-rivastigmine hybrids as multifunctional agents for the treatment of Alzheimer's disease” (Bioorg Med Chem, 2017)
